UPR CHOP act: activators of apoptotic CHOP UPR arm, primary screen, cell-based, CHO-CHOP luciferase reporter, luminescence, uHTS | UPR activation; percent of tunicamycin response over DMSO baseline | activation, % at 10 µM | 330,000 tested, 0.34% active | AID 449763, 2010;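 active means at 10 µM dose, activation of 40% or more, normalized to positive control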;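 further: 100% = tunicamycin at 10 µg/mL and 0% = DMSO alone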
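System: CHO-CHOP luciferase reporter cell line | Buffer or medium: F12 medium containing 10% fetal bovine serum | Doses: One dose, 10 µM in 0.5% DMSO | Times: 6 h compound exposure at 37 °C after overnight seeding | Signal: Luciferase luminescence | Read-out: % activation vs tunicamycin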
CHOP inhibitor: inhibitors of CHOP promoter induction, primary screen, cell-based, unfolded protein response, luciferase reporter; CHO-K1 CHOP-promoter luciferase, tunicamycin-induced, 15-18 h; inhibition, % at 10 µM; 220,000 tested, 3.8% active; AID 2732, 2010;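 active means compounds that reduced the stress-induced luciferase reporter signal by more than about 70% of percent inhibition, limit read from the data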;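 further: 0% = tunicamycin plus vehicle and 100% = wells without tunicamycin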
XBP1 UPR activ: activators of adaptive XBP1 UPR arm, primary screen, cell-based, CHO-XBP1 luciferase reporter, luminescence, uHTS; IRE1-XBP1 UPR activation; percent of tunicamycin response, DMSO as zero; 330,000 tested, 0.33% active; activation, % at 20 µM;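 active means versus positive control, 20 µM dose yields 30% or more activation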;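 further: 100% = tunicamycin at 10 µg/mL and 0% = DMSO only wells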
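Material – CHO cell line with stable XBP1 luciferase reporter · Buffer or medium – F12 plus 10% FBS · Compound – single point, 20 µM final compound, 1% DMSO · Schedule – 16-18 h cell attachment at 37 °C, then 6 h compound exposure · Signal – Steady-Glo luminescence read · Benchmarks – high control tunicamycin 10 µg/mL final, low control DMSO vehicle only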
NS3 helicase inh: inhibitors of HCV NS3 helicase, primary screen, biochemical, Cy5 molecular beacon fluorescence; inhibition, % at 10.9 µM; 290,000 tested, 0.56% active; NS3 helicase DNA unwinding;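 active means inhibition above the mean of all tested compounds plus 3 SD, set per campaign, cut at about 35% in these data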;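 further: 0% = DMSO wells and 100% = thioflavine S control wells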
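System: NS3 helicase fragment of HCV / Schedule: 1 h at 25 °C / Control set: DMSO alone as 0% and 110 µM thioflavine S as 100% / Reagent: Cy5/quencher beacon DNA duplex and ATP to start / Technique: Cy5 fluorescence / Replication: singlicate / Evaluation: % inhibition of end-to-start signal ratio versus controls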
p97 ATPase inh: inhibitors of human p97 ATPase, primary screen, biochemical; Transitional endoplasmic reticulum ATPase (Homo sapiens), P55072; recombinant p97 ATPase, Kinase-Glo ATP luminescence, 3 h; inhibition, % at 8 µM; 220,000 tested, 0.42% active; in the data active means inhibition above about 15%;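 further: 0% = DMSO vehicle and 100% = wells lacking enzyme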
Target sequence (P55072 whole entry, looked up): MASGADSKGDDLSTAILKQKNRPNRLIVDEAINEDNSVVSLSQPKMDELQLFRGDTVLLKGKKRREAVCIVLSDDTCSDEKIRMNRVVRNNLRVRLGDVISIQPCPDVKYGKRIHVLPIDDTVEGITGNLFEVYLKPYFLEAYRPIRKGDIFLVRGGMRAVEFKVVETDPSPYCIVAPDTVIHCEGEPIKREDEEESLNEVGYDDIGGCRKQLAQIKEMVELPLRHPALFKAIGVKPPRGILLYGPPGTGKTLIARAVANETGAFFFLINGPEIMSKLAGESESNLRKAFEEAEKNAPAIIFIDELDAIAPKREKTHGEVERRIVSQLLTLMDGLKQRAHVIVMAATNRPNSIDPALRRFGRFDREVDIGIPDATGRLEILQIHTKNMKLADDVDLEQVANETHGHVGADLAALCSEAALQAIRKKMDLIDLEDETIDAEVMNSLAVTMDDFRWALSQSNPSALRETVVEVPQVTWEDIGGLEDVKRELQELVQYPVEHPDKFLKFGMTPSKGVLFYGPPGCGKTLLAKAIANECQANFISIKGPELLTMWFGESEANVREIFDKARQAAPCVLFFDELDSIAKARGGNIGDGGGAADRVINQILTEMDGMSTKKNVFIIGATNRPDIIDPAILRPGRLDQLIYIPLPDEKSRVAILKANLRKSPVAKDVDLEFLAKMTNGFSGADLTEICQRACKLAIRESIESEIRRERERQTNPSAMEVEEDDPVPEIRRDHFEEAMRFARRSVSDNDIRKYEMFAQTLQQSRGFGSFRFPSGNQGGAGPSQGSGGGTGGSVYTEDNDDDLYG
PfM18AAP inh: PfM18AAP inhibitors, malaria aminopeptidase, primary screen, biochemical, QFRET, recombinant enzyme; H-Glu-NHMec fluorogenic cleavage; M18 aspartyl aminopeptidase (Plasmodium falciparum 3D7); inhibition, % at 7.35 µM; 290,000 tested, 1.2% active; AID 1822, 2009;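 active means inhibition above the campaign mean inhibition over all tested compounds plus 3 SD, cut at about 28% in these data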;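 further: 0% = plate median of test compound wells and 100% = 2 mM ZnCl2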
Numbers without * were called inactive. A selection: hits, their analogues and other compounds. The true share with any hit is near 4.5%.

`N#CC1=C(N)OC2=C(CCc3ccccc32)C1c1ccccc1` (stereo unspecified) gave UPR CHOP act 5, CHOP inhibitor 100*, XBP1 UPR activ 26, NS3 helicase inh -10, p97 ATPase inh -4 and PfM18AAP inh -11.
Screening CC(=O)Nc1ccc(S(=O)(=O)N[C@@H](C)C(=O)OCC(=O)NC2CCCC2)cc1 returned UPR CHOP act 0 and XBP1 UPR activ -1.
CC(=O)Nc1ccc2sc(C)nc2c1 was read as UPR CHOP act 1, CHOP inhibitor 3, XBP1 UPR activ 0, NS3 helicase inh 23, p97 ATPase inh 11 and PfM18AAP inh 3.
NC(=O)c1nn(-c2ccccc2)nc1NC(=O)Cn1nnc(-c2ccccc2)n1 was read as UPR CHOP act 3, CHOP inhibitor 72*, XBP1 UPR activ 0, NS3 helicase inh 16, p97 ATPase inh 6 and PfM18AAP inh -9.
CCCCCCCCCCS(=O)(=O)N/N=C/c1ccccc1OC was read as UPR CHOP act 2, CHOP inhibitor 82*, XBP1 UPR activ -1, NS3 helicase inh 3, p97 ATPase inh 5 and PfM18AAP inh 5.
COc1cccc(C(=O)NOCc2ccccc2)c1OC was read as UPR CHOP act 1 and XBP1 UPR activ 2.
For O=C(Nc1ccc2c(c1)OCO2)Nc1ccc2c(c1)OCO2 the results were UPR CHOP act 5, CHOP inhibitor 19, XBP1 UPR activ 4, NS3 helicase inh -1, p97 ATPase inh 8 and PfM18AAP inh 7.
For CN(C(=O)COC(=O)CSc1cc(Cl)ccc1Cl)c1c(N)n(Cc2ccccc2)c(=O)[nH]c1=O the results were UPR CHOP act -1 and XBP1 UPR activ -3.
Screening N/C(=N\O)c1ccc(N2CCN(c3ncccc3C(F)(F)F)CC2)nc1 returned UPR CHOP act 6, CHOP inhibitor 0, XBP1 UPR activ 4, NS3 helicase inh 4, p97 ATPase inh 4 and PfM18AAP inh -4.
Screening Cc1c(Cc2ccccc2)sc(N)c1C(N)=O returned UPR CHOP act 0, CHOP inhibitor 28, XBP1 UPR activ 0, NS3 helicase inh 16, p97 ATPase inh 3 and PfM18AAP inh 42*.
`CN(C)CC(CCC(CN(C)C)C(=O)c1ccccc1)C(=O)c1ccccc1` (stereo unspecified) gave CHOP inhibitor 106*, NS3 helicase inh -37, p97 ATPase inh 0 and PfM18AAP inh -17.
For Cc1cc(C)n(-c2nc(NCC3CCCO3)c3c4c(sc3n2)COC(C)(C)C4)n1 (stereo unspecified) the results were UPR CHOP act 0, CHOP inhibitor 95*, XBP1 UPR activ 1, NS3 helicase inh -7, p97 ATPase inh 8 and PfM18AAP inh -6.
CCS(=O)(=O)N1CCC(C(=O)Nc2cccc(C(C)=O)c2)CC1 was read as UPR CHOP act 2, CHOP inhibitor 73*, XBP1 UPR activ 0, NS3 helicase inh 9, p97 ATPase inh -4 and PfM18AAP inh -9.
`O=C1CCc2cc(S(=O)(=O)Nc3ccc(F)cc3)ccc2N1` gave UPR CHOP act -1 and XBP1 UPR activ 0.
For FC(F)(F)c1cccc(/C=N/NC(=S)NC2CCCCC2)c1 the results were UPR CHOP act 3, CHOP inhibitor 23, XBP1 UPR activ 0, NS3 helicase inh 11, p97 ATPase inh 8 and PfM18AAP inh -8.
For Cc1ccc(NC2=C(C(=O)c3ccccc3)N(C)S(=O)(=O)c3ccccc32)cc1 the results were UPR CHOP act 0, CHOP inhibitor 95*, XBP1 UPR activ -3, NS3 helicase inh 6, p97 ATPase inh -6 and PfM18AAP inh 0.
O=c1c[n+]([O-])c2ccccc2n1OCc1c(F)cccc1F was read as UPR CHOP act 1, CHOP inhibitor 88*, XBP1 UPR activ -3, NS3 helicase inh -6, p97 ATPase inh 5 and PfM18AAP inh 9.
CCOCCCNC(=O)c1c(N)n(-c2ccc3c(c2)OCO3)c2nc3ccccc3nc12 was read as UPR CHOP act 2, CHOP inhibitor 73*, XBP1 UPR activ 0, NS3 helicase inh -2, p97 ATPase inh 4 and PfM18AAP inh 4.
CC(C)(C)c1ccc(NC(=O)Cn2cnc3cc([N+](=O)[O-])ccc3c2=O)cc1 was read as UPR CHOP act 4, CHOP inhibitor 91*, XBP1 UPR activ -4, NS3 helicase inh -11, p97 ATPase inh 4 and PfM18AAP inh -1.
Screening CCCCc1ccc(NC(=O)COc2ccc(C(=O)Nc3ccccc3OCC)cc2)cc1 returned UPR CHOP act 8, CHOP inhibitor 82*, XBP1 UPR activ 3, NS3 helicase inh 1, p97 ATPase inh 7 and PfM18AAP inh -2.
Screening COC(=O)Cc1csc(Nc2ccccc2)n1 returned UPR CHOP act 5, CHOP inhibitor -15, XBP1 UPR activ 1, NS3 helicase inh 7, p97 ATPase inh 0 and PfM18AAP inh -5.
FC(F)(F)c1cccc(NC(=S)NNC(=S)Nc2cccc(C(F)(F)F)c2)c1 was read as UPR CHOP act 4, CHOP inhibitor -6, XBP1 UPR activ 0, NS3 helicase inh 0, p97 ATPase inh -5 and PfM18AAP inh 3.
For C=CCc1cccc(C=Nc2cc(Br)ccc2O)c1O the results were UPR CHOP act 3, CHOP inhibitor 98*, XBP1 UPR activ 4, NS3 helicase inh 5, p97 ATPase inh 3 and PfM18AAP inh 10.
Screening CC(=O)Nc1cccc(C(=O)/C=C/c2ccc(/C=C/C(=O)c3cccc(NC(C)=O)c3)cc2)c1 returned UPR CHOP act 83*, CHOP inhibitor 35, XBP1 UPR activ 15, NS3 helicase inh 9, p97 ATPase inh 5 and PfM18AAP inh -2.
Oc1ccc2ccccc2c1/C=N/Nc1nnc(-c2ncc[nH]2)c2ccccc12 was read as UPR CHOP act -2, CHOP inhibitor 79*, XBP1 UPR activ 2, NS3 helicase inh -18, p97 ATPase inh -2 and PfM18AAP inh 7.
`CCn1c(=O)c([N+](=O)[O-])c(NCCN(C)C)c2ccccc21` gave UPR CHOP act 2, CHOP inhibitor -27, XBP1 UPR activ -2, NS3 helicase inh 2, p97 ATPase inh -8 and PfM18AAP inh 2.
